# Ecoli WT expand: growth inhibitors of E. coli BW25113 wild type; OD600 absorbance; growth inhibition, % at 100 µM; hit rate 0.15% among 98,000; AID 710;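 active = growth inhibition above about 50% at one test dose, limit read from the data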;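 note: growth measured after 20 h incubation at 37 °C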
# DAT uptake mod: changed human dopamine transporter uptake under cocaine IC80 | B-score at 10 µM | LLC-PK1 hDAT cells, [14C]-dopamine uptake with cocaine IC80; actives deviate in either direction | AID 449768 | hit rate 1.3% among 110,000;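 active = Z score or B-score, a plate-position-corrected score, falls beyond the plate's 99.7% confidence bounds, in either direction; inactive = both scores lie inside the 99.7% bounds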;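 note: scored against the spread of the other compound wells on the same plate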
# Ecoli tolC: growth inhibitors of E. coli BW25113 tolC mutant; OD615; growth inhibition, % at 10 µM (by protocol); hit rate 2.2% among 65,000;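 active = growth inhibition at or above a cutoff equal to the mean over every tested compound plus 3 SD, cut at about 60% in these data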;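 note: growth measured after 20 h incubation at 37 °C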
#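 test system = E. coli BW25113 ΔtolC::kan bacteria | medium = LB with kanamycin 50 µg/mL | signal = OD at 615 nm | schedule = 37 °C, 20 h exposure | evaluation = % inhibition of E. coli growth | compound dosing = one dose of 10 µM final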
# PostGolgi yeast: growth inhibition of a yeast mutant, post-Golgi transport screen; AID 739; inhibition, % at 10 µM; post-Golgi transport phenotypic cell assay; hit rate 0.9% among 98,000;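 note: yeast cells grown in 1536-well plates; yeast grown about 18 h at 30C before absorbance read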
# PostGolgi ctrl: yeast control strain growth, post-Golgi counter-screen. efflux-deficient yeast background strain, growth absorbance A615, 16 h. inhibition, % at 10 µM. hit rate 5% among 98,000
# D1 allo mod: allosteric modulators of human D1 dopamine receptor; P21728; HEK293 D1, CRE-luciferase, dopamine EC30 potentiation; actives deviate in either direction; B-score at 10 µM; hit rate 5.9% among 58,000;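 active = luminescence count or its row- and column-corrected plate score outside the 99.7% band of the plate's sample wells, on either side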
# Target sequence (P21728 whole entry, looked up): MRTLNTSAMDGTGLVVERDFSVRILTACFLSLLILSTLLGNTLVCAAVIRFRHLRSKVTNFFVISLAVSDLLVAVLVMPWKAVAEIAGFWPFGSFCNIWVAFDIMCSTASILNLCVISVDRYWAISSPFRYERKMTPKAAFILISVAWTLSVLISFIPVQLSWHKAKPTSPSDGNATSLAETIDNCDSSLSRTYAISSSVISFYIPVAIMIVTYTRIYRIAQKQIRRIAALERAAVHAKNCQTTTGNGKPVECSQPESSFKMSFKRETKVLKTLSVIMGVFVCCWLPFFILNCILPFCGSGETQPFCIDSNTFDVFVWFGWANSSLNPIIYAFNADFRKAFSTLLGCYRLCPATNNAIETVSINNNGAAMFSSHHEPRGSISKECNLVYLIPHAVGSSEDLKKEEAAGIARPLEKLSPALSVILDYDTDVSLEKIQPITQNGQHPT
# Numbers without * were called inactive; · = not tested or not shown. In the library only some 9.3% were active in any assay of this set; here they are far more common. Cut-off read from the data, not from the text of the source, unless noted: active = inhibition above about 30%; inactive = the rest.
SMILES,Ecoli WT expand,DAT uptake mod,Ecoli tolC,PostGolgi yeast,PostGolgi ctrl,D1 allo mod
CCOc1cccc(Oc2ccc(C(F)(F)F)cn2)c1,8,-0.74,-2,2,34*,-0.69
CCN(CC)S(=O)(=O)c1cccc(NC(=O)C(=O)c2c(-c3ccccc3)cc3ccccn23)c1,-16,·,·,-3,72*,·
Cc1c(NS(=O)(=O)c2cccc3nsnc23)c(=O)n(-c2ccccc2)n1C,·,·,7,·,·,0.099
Cc1sc2nc(CN(Cc3cccs3)C(=O)NC3CCCCC3)[nH]c(=O)c2c1C,-15,-0.33,89*,-5,43*,-0.038
CC(C)CNC(=O)CN(C1CCCCC1)S(=O)(=O)c1ccccc1,-2,-0.016,-2,-1,7,0.019
COC(=O)[C@H]1C[C@@H]1[C@H](NC(=O)c1ccccc1)c1ccccc1,·,-0.68,·,·,·,·
C=CCSc1nc(C)c2cc(C)cc(C)c2n1,1,-0.74,·,6,1,·
COc1cc(CC(=O)NCCc2ccc(S(N)(=O)=O)cc2)cc(OC)c1OC,-2,0.086,·,5,15,·
N=c1c(S(=O)(=O)c2ccccc2)cc2c(=O)n3ccccc3nc2n1Cc1ccco1,1,1.1,8,14,7,2.9
CCCCc1ccc(-c2ccc(C)cc2O)nc1,3,0.01,29,-5,7,-5.3*
COc1ccc([N+](=O)[O-])cc1COc1cc(C)cc2oc(=O)cc(-c3ccccc3)c12,-19,-0.49,·,-1,26,·
CC(=O)Nc1cc(S(=O)(=O)Nc2ccccc2C)c(C)cc1C,-6,-1.6,·,-3,-2,·
CCN1CCN(C(=O)c2cc3nc(-c4ccccc4)cc(C(F)(F)F)n3n2)CC1,4,0.035,-9,-3,15,-0.33
Cn1c(=O)n(Cc2ccccc2)c2ccccc21,5,0.0092,-5,-3,7,1.2
CC1(C)CC(=O)c2sc(NC(=O)c3ccc4ncsc4c3)nc2C1,-14,0.82,·,-6,3,·
C=CCn1c(C)cc(C(=O)CSc2nnc(Cc3ccccc3)o2)c1C,-3,-0.38,23,82*,96*,·
CCOC(=O)N1CCC(NC(=O)c2cc(C(=O)NCC(OC)OC)ccc2CO)CC1,7,0.02,·,-2,1,·
CCn1cc(C(=O)NCC2CCCO2)c(=O)c2cc(S(=O)(=O)N3CCC(C)CC3)ccc21 (configuration not stated),-8,0.84,4,-12,10,-4.8*
O=C1CN(c2ccccc2F)C(=O)CN1c1ccccc1F,6,-1.6,8,13,37*,-0.67
O=C(Nc1nsc(-c2ccccc2)n1)c1cccs1,5,0.019,-11,5,-1,-4.4*
CCCC(=O)Nc1ccc(C(=O)Nc2nnc(COCC)s2)cc1,·,-7.8*,·,·,·,·
Cc1nc(NC(C)c2ccccc2)c2oc3ccccc3c2n1 (configuration not stated),5,0.77,16,9,74*,1.5
CCOc1ccccc1N(CC(=O)Nc1ccc2c(c1)OCO2)S(C)(=O)=O,6,-0.065,2,-13,5,0.63
Cc1cc(=O)oc2c(C)c(OCC(=O)N(C)C)ccc12,3,0.57,-11,2,4,0.93
O=C(NC(=S)Nc1cccc(Cl)c1N1CCCCC1)c1ccco1,-5,-0.0057,·,22,37*,·
SMILES,Ecoli WT expand,DAT uptake mod,Ecoli tolC,PostGolgi yeast,PostGolgi ctrl,D1 allo mod
OC(COc1c(F)cc(Br)cc1F)CN1CCN(c2ccc(F)cc2)CC1 (configuration not stated),-7,·,16,33*,47*,-1.2
CCCc1cc(C(=O)Cc2nc3ccccc3s2)c(O)cc1O,8,1.7,·,8,14,·
COc1cccc(-c2cnc(NCc3cc(Cl)ccc3O)n2C)c1,21,1.8,-20,-7,71*,-2.6
COc1ccc(-n2c(SCC(=O)NCc3ccco3)nc3c([nH]c4ccccc43)c2=O)cc1,-3,0.11,·,-3,-4,·
COC(=O)c1c(NC(=O)Cc2cccs2)sc(C(=O)NC2CCCCC2)c1C,·,-0.12,·,·,·,·
COC(=O)c1c(C)nc(C)c2c(=O)oc3ccccc3c12,-1,-0.11,8,-4,42*,1
CCOC(=O)c1[nH]c(C)c(C(=O)NC(C)(C)C)c1C,5,0.51,-16,-4,31*,-0.043
Brc1ccc(C2C3=C(Nc4ncnn42)c2ccccc2OC3c2ccncc2)cc1 (configuration not stated),5,0.26,·,-3,40*,·
CCCCNC(=O)C1CCN(c2nc(OC)nc(OC)n2)CC1,·,1.8,·,·,·,·
Cc1cc(-c2cc(N)n(-c3ccccc3)n2)c(C)n1C1CCCC1,-3,2.1*,17,0,4,-2.7
CC1(C)CC(=O)c2cc(C(=O)Nn3cnnc3)c(=O)n(-c3ccccc3)c2C1,-1,-0.88,0,19,1,-1.1
COc1ccc(OC)c(NC(=O)CSc2nc(C)cs2)c1,4,-0.2,6,-4,20,0.28
COCCn1c(C)cc(C(=O)CSc2ccc3ccccc3n2)c1C,-19,1.5,·,0,31*,·
Cc1nonc1NC(=O)CSc1nc2cc(Cl)ccc2c2c1CCCC2,-11,0.63,13,-6,-9,-2.5*
Cc1ccc(-c2nc3ccccc3[nH]2)cc1NC(=S)NC(=O)c1ccccc1Br,-5,1.6,·,6,37*,·
O=C1[C@H]2[C@H](C=CC[C@H]2C(=O)N2CCOCC2)CCN1Cc1ccccc1,·,-0.62,·,·,·,·
O=C(Nc1nc(-c2cc(Cl)sc2Cl)cs1)c1cccs1,-12,-0.38,100*,14,14,0.079
O=C(N/N=C/c1cccc(Oc2ccc([N+](=O)[O-])cc2[N+](=O)[O-])c1)c1cncc(Br)c1,-8,-0.011,·,0,-1,·
Cc1ccc(NC(=O)COC(=O)c2ccn(C)n2)cc1,3,-1.3,-11,-7,2,·
COC(=O)CSc1nc(C)c(Oc2ccccc2)c(=O)[nH]1,-10,-0.23,17,1,6,0.17
O=C(COc1ccccc1)Nc1ccc(-c2nnc(-c3ccco3)o2)cc1,-10,-1.1,8,0,10,-0.23
CC(C)(C)n1nnnc1C(c1cccs1)N1CCN(c2ccccc2)CC1 (configuration not stated),-8,-1.2,·,8,36*,·
CC(SCc1ccccc1)C(=O)NN=C1CCN(C)CC1 (configuration not stated),5,-0.16,·,-3,0,·
C=CCn1c(N)c(C(=O)NCC2CCCO2)c2nc3ccccc3nc21 (configuration not stated),4,0.75,12,33*,5,1
FC(F)(F)c1ccc(N2CCOCC2)c(Nc2nc3ccccc3n3cnnc23)c1,5,0.15,-4,7,52*,·
CC1CCC2(CC1)N=C(N)Nc1nc3ccccc3n12 (configuration not stated),14,0.0029,·,2,6,·

# Source: PubChem BioAssay (several laboratories)
